Source: ChEMBL document CHEMBL1139738, “Pyridine-3-propanoic acids: Discovery of dual PPARalpha/gamma agonists as antidiabetic agents” (Bioorg Med Chem Lett, 2006)

Legend:
[1] = molecular target: T1, Peroxisome proliferator-activated receptor gamma (Homo sapiens, UniProt P37231); test: Displacement of radiolabeled darglitazone from human PPAR gamma by SPA binding assay
T1 sequence (P37231 whole entry): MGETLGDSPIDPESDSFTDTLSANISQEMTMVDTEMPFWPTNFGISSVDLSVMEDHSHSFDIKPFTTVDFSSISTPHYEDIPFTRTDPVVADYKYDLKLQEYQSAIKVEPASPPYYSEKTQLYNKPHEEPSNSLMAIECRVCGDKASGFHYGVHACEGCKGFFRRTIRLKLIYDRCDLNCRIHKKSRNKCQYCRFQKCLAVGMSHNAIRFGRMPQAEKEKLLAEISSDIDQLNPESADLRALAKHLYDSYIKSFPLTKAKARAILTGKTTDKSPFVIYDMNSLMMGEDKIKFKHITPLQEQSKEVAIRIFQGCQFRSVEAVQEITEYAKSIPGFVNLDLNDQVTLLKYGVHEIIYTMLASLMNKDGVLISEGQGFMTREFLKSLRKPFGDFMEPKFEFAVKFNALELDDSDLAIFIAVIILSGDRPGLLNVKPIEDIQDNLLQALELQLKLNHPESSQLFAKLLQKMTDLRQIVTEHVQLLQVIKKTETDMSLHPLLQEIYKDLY

[2] = molecular target: T2, Peroxisome proliferator-activated receptor alpha (Homo sapiens, UniProt Q07869); test: Displacement of radiolabeled GW-2331 from human PPAR alpha by SPA binding assay
T2 sequence (Q07869 whole entry): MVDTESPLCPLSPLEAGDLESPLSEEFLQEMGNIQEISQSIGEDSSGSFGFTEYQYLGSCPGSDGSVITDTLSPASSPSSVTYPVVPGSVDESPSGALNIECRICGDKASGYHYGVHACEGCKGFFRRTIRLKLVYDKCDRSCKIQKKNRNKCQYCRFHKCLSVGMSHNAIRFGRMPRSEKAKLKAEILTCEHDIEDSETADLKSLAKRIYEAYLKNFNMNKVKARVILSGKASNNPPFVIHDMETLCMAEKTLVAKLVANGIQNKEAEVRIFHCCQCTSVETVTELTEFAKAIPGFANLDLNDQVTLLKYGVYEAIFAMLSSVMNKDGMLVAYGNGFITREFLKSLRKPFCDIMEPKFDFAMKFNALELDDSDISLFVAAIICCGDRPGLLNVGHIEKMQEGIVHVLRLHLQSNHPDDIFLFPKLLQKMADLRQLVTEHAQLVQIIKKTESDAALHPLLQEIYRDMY

[3] = molecular target: T1, Peroxisome proliferator-activated receptor gamma; test: Agonist activity at human PPAR gamma in a HepG2 cells by PPAR-GAL4 transactivation assay; type: functional, cell-based
[4] = molecular target: T2, Peroxisome proliferator-activated receptor alpha; test: Agonist activity at human PPAR alpha in a HepG2 cells by PPAR-GAL4 transactivation assay; type: functional, cell-based
[5] = molecular target: T3, Peroxisome proliferator-activated receptor alpha (Homo sapiens) (UniProt Q07869); test: Agonist activity at human PPAR alpha in a HepG2 cells by PPAR-GAL4 transactivation assay relative to GW-2331; type: functional, cell-based
T3 sequence (whole entry): T2 sequence (Q07869 whole entry)

[6] = Oral bioavailability in Sprague-Dawley rat; type: ADME, organism-based; settings: in vivo
Summary of the method: (§1)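 Pharmacokinetics in male Sprague–Dawley rats given iv and oral doses. Outputs are iv clearance (mL/min/kg), oral half-life, dose-normalized oral AUC (h μg/mL) and oral bioavailability (%).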

[7] = Clearance in iv dosed Sprague-Dawley rat; type: ADME, organism-based; settings: in vivo; summary of the method: as §1
[8] = Half life in orally dosed Sprague-Dawley rat; type: ADME, organism-based; settings: in vivo, po; summary of the method: as §1
[9] = system: Mus musculus; test: Reduction of plasma glucose in orally dosed db/db mouse at 0.03 mg/kg after 8 days relative to control; type: functional; set-up: scale not given: the % may be the effect or the level left; settings: route oral
Summary of the method: (§2)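 Male db/db mice, 7 weeks old, with lean controls, given vehicle or compound by oral gavage once daily for 8 days. Plasma glucose, triglycerides, hematocrit and body weight measured before dosing on day −1 and 2 h post-dose on day 8. Percent change is expressed versus vehicle control, with significance at p < 0.05.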

[10] = system: Mus musculus; test: Reduction of plasma glucose in orally dosed db/db mouse at 1 mg/kg after 8 days relative to control; type: functional; set-up: scale not given: the % may be the effect or the level left; settings: route oral; summary of the method: as §2
[11] = system: Mus musculus; test: Reduction of plasma triglycerides in orally dosed db/db mouse at 0.03 mg/kg after 8 days relative to control; type: functional; set-up: scale not given: the % may be the effect or the level left; settings: route oral; summary of the method: as §2
[12] = system: Mus musculus; test: Reduction of plasma triglycerides in orally dosed db/db mouse at 1 mg/kg after 8 days relative to control; type: functional; set-up: scale not given: the % may be the effect or the level left; settings: route oral; summary of the method: as §2
[13] = system: Mus musculus; test: Reduction of hematocrit in orally dosed db/db mouse at 0.03 mg/kg after 8 days relative to control; type: functional; set-up: scale not given: the % may be the effect or the level left; settings: route oral; summary of the method: as §2
[14] = system: Mus musculus; test: Reduction of hematocrit in orally dosed db/db mouse at 1 mg/kg after 8 days relative to control; type: functional; set-up: scale not given: the % may be the effect or the level left; settings: route oral; summary of the method: as §2
[15] = system: Mus musculus; test: Increase in body weight in orally dosed db/db mouse at 0.03 mg/kg after 8 days relative to control; type: functional; settings: route oral; summary of the method: as §2
[16] = system: Mus musculus; test: Increase in body weight in orally dosed db/db mouse at 1 mg/kg after 8 days relative to control; type: functional; settings: route oral; summary of the method: as §2
[17] = molecular target: T3, Peroxisome proliferator-activated receptor alpha (Homo sapiens); test: Displacement of radiolabeled GW-2331 from human PPAR alpha by SPA assay at 100 uM
Summary of the method: (§3)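 Scintillation proximity assay on human PPARα using radiolabelled GW2331 as the displaced ligand, following published procedures. Single-concentration lines report percent displacement at the stated test concentration; Ki was determined for compounds with a full curve.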

[18] = molecular target: T3, Peroxisome proliferator-activated receptor alpha (Homo sapiens); test: Displacement of radiolabeled GW-2331 from human PPAR alpha by SPA assay at 11 uM; summary of the method: as §3
[19] = molecular target: T4, Peroxisome proliferator-activated receptor gamma (Homo sapiens) (UniProt P37231); test: Displacement of radiolabeled darglitazone from human PPAR gamma at 100 uM by SPA assay
T4 sequence (whole entry): T1 sequence (P37231 whole entry)
Summary of the method: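 Scintillation proximity assay on human PPARγ using radiolabelled darglitazone as the displaced ligand, following published procedures. Single-concentration lines report percent displacement at the stated test concentration; Ki was determined for compounds with a full curve.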

Row | Compound | Ki [2] [nM] | EC50 [4] [nM] | %max [5] [%] | other results
1 | CCOC(CC)(Cc1ccc(OCCc2nc(-c3ccccc3)oc2C)nc1)C(=O)O (stereo unspecified) | 15100 | 4670 | 64 | Ki [1]: 14400 nM; EC50 [3]: 2810 nM
2 | Cc1oc(-c2ccccc2)nc1CCOc1ccc(C[C@]2(C(=O)O)CCCO2)cn1 | 32 | 165 | 89 | bioavailability [6]: 59%; clearance [7]: 2.5 mL/min/kg; half-life [8]: 4.7 h; Activity [9]: 37%; Activity [10]: 99%; Activity [11]: 67%; Activity [12]: 147%; Activity [13]: 7.2%; Activity [14]: 8.7%; Activity [15]: 11.7%; Activity [16]: 15.7%
3 | Cc1oc(-c2ccc(Cl)cc2)nc1CCOc1ccc(CC2(C(=O)O)CCCO2)cn1 (stereo unspecified) | 14 | 10 | 87 | –
4 | CCC(Cc1ccc(OCCc2nc(-c3ccccc3)oc2C)nc1)C(=O)O (stereo unspecified) | 1300 | 150 | 106 | –
5 | Cc1ccc(-c2nc(CCOc3ccc(CC4(C(=O)O)CCCO4)cn3)c(C)o2)cc1 (stereo unspecified) | 31 | 23 | 84 | –
6 | CN(CCOc1ccc(CC2SC(=O)NC2=O)cc1)c1ccccn1 (stereo unspecified) | – | – | 6 | –
7 | Cc1oc(-c2ccccc2)nc1CCOc1ccc(CC(C(=O)O)C(C)(C)C)cn1 (stereo unspecified) | 9400 | – | – | Ki [1]: 12000 nM
8 | COC(C)(Cc1ccc(OCCc2nc(-c3ccccc3)oc2C)nc1)C(=O)O (stereo unspecified) | 330 | 144 | 106 | –
9 | Cc1oc(-c2ccc(C(F)(F)F)cc2)nc1CCOc1ccc(CC2(C(=O)O)CCCO2)cn1 (stereo unspecified) | 21 | 11 | 143 | –
10 | Cc1oc(-c2ccccc2)nc1CCOc1ccc(CC(C(=O)O)C(C)C)cn1 (stereo unspecified) | 4100 | 426 | 93 | –
11 | COC(Cc1ccc(OCCc2nc(-c3ccccc3)oc2C)nc1)C(=O)O (stereo unspecified) | 180 | 83 | 95 | –
12 | Cc1oc(-c2cccc(Cl)c2)nc1CCOc1ccc(CC2(C(=O)O)CCCO2)cn1 (stereo unspecified) | 99 | 46 | 117 | –
13 | COc1cccc(-c2nc(CCOc3ccc(CC4(C(=O)O)CCCO4)cn3)c(C)o2)c1 (stereo unspecified) | 215 | 90 | 104 | –
14 | CCCC(Cc1ccc(OCCc2nc(-c3ccccc3)oc2C)nc1)C(=O)O (stereo unspecified) | 880 | 770 | 92 | –
15 | COc1ccc(-c2nc(CCOc3ccc(CC4(C(=O)O)CCCO4)cn3)c(C)o2)cc1 (stereo unspecified) | 65 | 486 | 96 | –
16 | Cc1oc(-c2cccc(C(F)(F)F)c2)nc1CCOc1ccc(CC2(C(=O)O)CCCO2)cn1 (stereo unspecified) | 100 | 8 | 81 | –

Row | Compound | Ki [2] [nM] | EC50 [4] [nM] | %max [5] [%] | other results
17 | Cc1oc(-c2ccccc2)nc1CCOc1ccc(CC2(C(=O)O)CC2)cn1 | – | 6150 | 39 | inhibition [17]: 44%
18 | Cc1oc(-c2ccccc2)nc1CCOc1ccc(CC2(C(=O)O)CCCCC2)cn1 | 8300 | – | – | –
19 | Cc1oc(-c2ccccc2)nc1CCOc1ccc(CC(C)(C)C(=O)O)cn1 | 6800 | 534 | 112 | –
20 | Cc1oc(-c2ccccc2)nc1CCCOc1ccc(CC2(C(=O)O)CCCO2)cn1 (stereo unspecified) | 1840 | – | – | Ki [1]: 810 nM
21 | Cc1oc(-c2ccccc2)nc1CCOc1ccc(CC2(C(=O)O)CCOCC2)cn1 | – | – | – | inhibition [18]: 2%; Activity [19]: 32%
22 | Cc1oc(-c2ccc(C#N)cc2)nc1CCOc1ccc(CC2(C(=O)O)CCCO2)cn1 (stereo unspecified) | 314 | 31 | 167 | Ki [1]: 334 nM; EC50 [3]: 28 nM
23 | Cc1oc(-c2ccccc2)nc1CCOc1ccc(CC2(C(=O)O)CCOC2)cn1 (stereo unspecified) | – | – | – | Ki [1]: 17000 nM; inhibition [17]: 33%
24 | Cc1oc(-c2ccccc2)nc1CCOc1ccc(CC2(C(=O)O)CCCO2)cn1 (stereo unspecified) | 78 | 48 | 106 | –
25 | Cc1oc(-c2ccccc2)nc1CCOc1ccc(CC2(C(=O)O)CCCCO2)cn1 (stereo unspecified) | 78 | 228 | 96 | –
26 | Cc1oc(-c2ccccc2)nc1CCOc1ccc(CC(CC(C)C)C(=O)O)cn1 (stereo unspecified) | 430 | 1720 | 98 | Ki [1]: 360 nM; EC50 [3]: 1650 nM
27 | CCOC(Cc1ccc(OCCc2nc(-c3ccccc3)oc2C)nc1)C(=O)O (stereo unspecified) | 43 | 33 | 96 | –
28 | Cc1oc(-c2ccccc2)nc1CCOc1ccc(CC(C)C(=O)O)cn1 (stereo unspecified) | 3000 | 287 | 93 | –
29 | Cc1oc(-c2ccccc2)nc1CCOc1ccc(CC2(C(=O)O)CCC2)cn1 | 633 | 238 | 94 | Ki [1]: 394 nM; EC50 [3]: 125 nM
30 | Cc1cccc(-c2nc(CCOc3ccc(CC4(C(=O)O)CCCO4)cn3)c(C)o2)c1 (stereo unspecified) | 277 | 134 | 86 | –
31 | COC(Cc1ccc(OCCc2ccc(Oc3cccc(Cl)c3)cc2C)nc1)C(=O)O (stereo unspecified) | 13 | 133 | 100 | Ki [1]: 15 nM; EC50 [3]: 50 nM
